Assay results as given in ChEMBL document CHEMBL4334491, “Discovery of Benzamidine- and 1-Aminoisoquinoline-Based Human MAS-Related G-Protein-Coupled Receptor X1 (MRGPRX1) Agonists” (J Med Chem, 2019).
Activity calls are given as the source filed them. The rule behind the calls is not given here.

Assays:
[1] = biological target: T1, Mas-related G-protein coupled receptor member X1 (Homo sapiens, UniProt Q96LB2); test: Agonist activity at human MrgprX1 expressed in HEK293 cells incubated for 2 mins by Fluo4AM dye based FLIPR assay; format: cell-based
Outline: (§1)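 HEK293 cells stably expressing human MrgprX1 were plated at 25,000/well and grown 2 days. They were loaded with 2 μM Fluo-4 AM plus 1% Trypan Red in HBSS for 50 min at 37°C, then equilibrated 10 min at room temperature. Serially diluted compounds in HBSS were added, with BAM8-22 as positive control. FLIPR imaging ran 2 min, read as max–min fluorescence. EC50 is mean ± SD of ≥4 experiments.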

[2] = biological target: T1, Mas-related G-protein coupled receptor member X1; test: Agonist activity at human MRGPRX1 in DRG neurons obtained from humanized MrgprX1 mouse assessed as inhibition of high-voltage-activated Ca2+ currents 10 uM at -80 mV holding potential; format: functional
Outline: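 DRG neurons from 3–4-week-old humanized MrgprX1 mice were dispase/collagenase-dissociated, cultured with NGF and GDNF, and used after 20–40 h. Whole-cell patch clamp was done in Ba2+/NMDG extracellular solution, pH 7.4, at 21–23°C. Cells were held at −80 mV, stepped to −40 mV, then −60 mV, then −10 mV for 40 ms to evoke HVA currents. Compound was bath-applied; P/4 leak subtraction.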

[3] = biological target: T1, Mas-related G-protein coupled receptor member X1; test: Agonist activity at human MrgprX1 expressed in HEK293 cells incubated for 2 mins by Fluo4AM dye based FLIPR assay relative to BAM8-22; format: cell-based; outline: as §1
[4] = biological target: T1, Mas-related G-protein coupled receptor member X1; test: Agonist activity at human MrgprX1 expressed in HEK293 cells up to 100 uM incubated for 2 mins by Fluo4AM dye based FLIPR assay relative to BAM8-22; format: cell-based; outline: as §1
[5] = biological target: Delta-type opioid receptor (Rattus norvegicus, UniProt P33533); test: Displacement of [3H]DADLE from delta opioid receptor in rat brain after 60 mins by liquid scintillation counting method; format: tissue-based
[6] = biological target: Kappa-type opioid receptor (Rattus norvegicus, UniProt P34975); test: Displacement of [3H]U-69,593 from kappa opioid receptor in rat brain after 60 mins by liquid scintillation counting method; format: tissue-based
Mu-type opioid receptor = Mu-type opioid receptor (Rattus norvegicus, UniProt P33535); test: Displacement of [3H]DAMGO from mu opioid receptor in rat brain after 60 mins by liquid scintillation counting method; format: tissue-based
[7] = biological target: T1, Mas-related G-protein coupled receptor member X1; test: Agonist activity at human MRGPRX1 in DRG neurons obtained from humanized MrgprX1 mouse assessed as inhibition of high-voltage-activated Ca2+ currents 5 uM at -80 mV holding potential; format: functional
Outline: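 DRG neurons from 3–4-week-old MrgprX1 mice, enzyme-dissociated, cultured with NGF and GDNF and used at 20–40 h. Whole-cell patch clamp of MrgprA3-GFP neurons at 21–23 °C in NMDG-Cl/5 mM BaCl2 bath, pH 7.4. Holding −80 mV, step to −40 mV 20 ms, −60 mV 20 ms, then −10 mV 40 ms evoking HVA current. P/4 leak subtraction. Currents compared before/after bath application.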

[8] = Selectivity index, ratio of Ki for displacement of [3H]DAMGO from mu opioid receptor in rat brain after 60 mins by liquid scintillation counting method to EC50 for agonist activity at human MrgprX1 expressed in HEK293 cells incubated for 2 mins by Fluo4AM dye based FLIPR assay; format: cell-based
[9] = AUC in CD1 mouse plasma at 10 mg/kg, iv administered as single dose by LC-MS/MS analysis; format: ADME, organism-based; conditions: in vivo
Outline: (§2)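 Male CD1 mice (25–30 g) received a single 10 mg/kg iv dose, n=3 per time point, and were killed by CO2 at set times. Plasma came from cardiac-puncture blood spun at 3,000 g for 15 min. Spinal cords were flash frozen. Samples were extracted in acetonitrile with losartan internal standard and quantified by LC/MS/MS. Calibration covered 0.01–10 nmol/mL, built with 1/x-weighted linear regression in naive matrix.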

[10] = Ratio of AUC in spinal cord to AUC in plasma of CD1 mouse at 10 mg/kg, iv administered as single dose by LC-MS/MS analysis; format: ADME, organism-based; outline: as §2
[11] = Selectivity index, ratio of Ki for displacement of [3H]DADLE from delta opioid receptor in rat brain after 60 mins by liquid scintillation counting method to EC50 for agonist activity at human MrgprX1 expressed in HEK293 cells incubated for 2 mins by Fluo4AM dye based FLIPR assay; format: cell-based
[12] = AUC in CD1 mouse spinal cord at 10 mg/kg, iv administered as single dose by LC-MS/MS analysis; format: ADME, organism-based; conditions: in vivo; outline: as §2
[13] = Half life in CD1 mouse at 10 mg/kg, iv administered as single dose by LC-MS/MS analysis; format: ADME, organism-based; conditions: in vivo; outline: as §2
[14] = Selectivity index, ratio of Ki for [3H]U-69,593 from kappa opioid receptor in rat brain after 60 mins by liquid scintillation counting method to EC50 for agonist activity at human MrgprX1 expressed in HEK293 cells incubated for 2 mins by Fluo4AM dye based FLIPR assay; format: cell-based
[15] = biological target: T2, Mas-related G-protein coupled receptor member X1 (Mus musculus) (UniProt Q8CIP3); test: Agonist activity at mouse MRGPRC11 expressed in KNRK cells at 40 uM by Fura2-AM dye based FLIPR assay; format: cell-based
T2 sequence (whole entry): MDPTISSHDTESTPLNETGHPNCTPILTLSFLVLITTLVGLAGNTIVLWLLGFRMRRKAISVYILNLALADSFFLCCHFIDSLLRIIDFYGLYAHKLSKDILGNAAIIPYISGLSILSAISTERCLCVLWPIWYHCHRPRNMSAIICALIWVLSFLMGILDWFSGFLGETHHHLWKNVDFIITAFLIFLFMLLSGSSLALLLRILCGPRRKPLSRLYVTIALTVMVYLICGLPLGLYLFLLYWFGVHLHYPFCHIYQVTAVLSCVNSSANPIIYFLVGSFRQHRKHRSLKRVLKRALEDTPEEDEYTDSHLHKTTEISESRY

[16] = Half life in mouse liver microsomes; format: ADME, Microsome

T1 sequence (Q96LB2 whole entry): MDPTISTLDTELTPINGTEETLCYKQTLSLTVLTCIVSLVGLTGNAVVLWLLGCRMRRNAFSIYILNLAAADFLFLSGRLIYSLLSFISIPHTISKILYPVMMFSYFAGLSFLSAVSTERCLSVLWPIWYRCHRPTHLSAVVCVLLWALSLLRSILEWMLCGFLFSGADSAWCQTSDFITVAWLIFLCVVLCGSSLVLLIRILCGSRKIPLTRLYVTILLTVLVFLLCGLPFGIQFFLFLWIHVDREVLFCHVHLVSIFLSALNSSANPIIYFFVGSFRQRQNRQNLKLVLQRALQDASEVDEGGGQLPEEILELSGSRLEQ
Kappa-type opioid receptor, sequence (P34975 whole entry): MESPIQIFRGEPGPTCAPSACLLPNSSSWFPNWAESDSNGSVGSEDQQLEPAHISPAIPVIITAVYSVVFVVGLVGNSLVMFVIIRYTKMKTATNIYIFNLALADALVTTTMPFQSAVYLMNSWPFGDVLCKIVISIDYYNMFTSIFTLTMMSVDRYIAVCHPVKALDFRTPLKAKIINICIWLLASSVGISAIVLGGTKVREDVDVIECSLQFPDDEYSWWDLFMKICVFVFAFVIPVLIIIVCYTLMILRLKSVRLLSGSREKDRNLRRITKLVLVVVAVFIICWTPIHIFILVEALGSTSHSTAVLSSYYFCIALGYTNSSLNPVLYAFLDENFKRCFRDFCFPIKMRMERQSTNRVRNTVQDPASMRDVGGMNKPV
Delta-type opioid receptor, sequence (P33533 whole entry): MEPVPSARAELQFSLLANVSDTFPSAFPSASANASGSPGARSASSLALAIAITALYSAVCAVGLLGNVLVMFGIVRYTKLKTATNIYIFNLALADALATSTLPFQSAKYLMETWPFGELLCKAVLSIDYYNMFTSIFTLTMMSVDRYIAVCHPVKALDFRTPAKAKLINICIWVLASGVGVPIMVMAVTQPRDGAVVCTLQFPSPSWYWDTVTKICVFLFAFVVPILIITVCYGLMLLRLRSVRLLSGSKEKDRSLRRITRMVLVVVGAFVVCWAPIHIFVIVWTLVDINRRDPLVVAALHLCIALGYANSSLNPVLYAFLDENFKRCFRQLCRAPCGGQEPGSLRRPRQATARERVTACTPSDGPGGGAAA
Mu-type opioid receptor, sequence (P33535 whole entry): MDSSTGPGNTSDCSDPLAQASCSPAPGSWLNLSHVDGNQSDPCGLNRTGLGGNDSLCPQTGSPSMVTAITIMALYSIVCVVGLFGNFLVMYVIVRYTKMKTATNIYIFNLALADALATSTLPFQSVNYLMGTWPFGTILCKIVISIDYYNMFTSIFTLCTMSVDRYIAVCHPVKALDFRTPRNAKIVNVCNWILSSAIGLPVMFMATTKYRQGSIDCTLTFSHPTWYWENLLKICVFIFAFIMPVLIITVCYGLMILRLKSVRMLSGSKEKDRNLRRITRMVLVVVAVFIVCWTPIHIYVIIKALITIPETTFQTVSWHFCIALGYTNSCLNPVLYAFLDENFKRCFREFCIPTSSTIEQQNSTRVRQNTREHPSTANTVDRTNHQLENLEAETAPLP

Compound	EC50 [1]	Emax [3]	other results
COc1cc(CNc2ccc(C(=N)N)cc2)ccc1OCc1ccccc1	0.51 µM	> 95%	inhibition [2]: Active
COc1cc(CNc2ccc(C(=N)N)cc2)ccc1OCc1ccsc1	0.29 µM	> 95%	–
COc1cc(CNc2ccc(C(=N)N)cc2)ccc1OCc1cccnc1	5.2 µM	> 95%	–
COc1cc(CNc2cccc(C(=N)N)c2)ccc1OCc1ccccc1	3.3 µM	> 95%	–
COc1cc(CNc2ccc3c(N)nccc3c2)ccc1OCc1ccccc1	3.7 µM	> 95%	–
H-VGRPEWWMDYQKRYG-OH	–	–	inhibition [7]: Active
CCCCS(=O)(=O)Nc1cc(C)ccc1Oc1ccc(C(=N)N)cc1	0.92 µM	> 95%	–
COc1ccccc1S(=O)(=O)Nc1ccc(C)cc1Oc1cccc(C(=N)N)c1	3.6 µM	> 95%	–
Cc1ccc(NS(=O)(=O)c2ccccc2OC(F)(F)F)c(Oc2ccc(C(=N)N)cc2)c1	0.15 µM	> 95%	–
COc1ccccc1S(=O)(=O)Nc1ccc(C)cc1Oc1ccc2c(N)nccc2c1	0.05 µM	> 95%	Ratio [8]: 75; Ki [5]: 2.47 µM; AUC [9]: 0.9 µM·h; Ki [6]: 12.1 µM; Kp [10]: 6.3; Ratio [11]: 50; Ki (Mu-type opioid receptor): 3.73 µM; AUC [12]: 5.66 nmol·h/g; half-life [13]: 19.8 min; Ratio [14]: 242; Activity [15]: inactive; half-life [16]: < 15 min
COc1cc(CNc2ccc(C(=N)N)cc2)ccc1OCc1ccc(-n2cccc2)cc1	0.68 µM	> 95%	–
COc1ccccc1S(=O)(=O)Nc1ccc(C)cc1Oc1ccc2sc(N)nc2c1	> 100 µM	–	Activity [4]: inactive
N=C(N)c1ccc(NCc2ccc(OCc3ccccc3)cc2)cc1	5.2 µM	> 95%	–
CCCCS(=O)(=O)Nc1ccc(C)cc1Oc1ccc(C(=N)N)cc1	2.2 µM	> 95%	–

The next lines start with results.

EC50 [1]	Emax [3]	Compound	other results
1.9 µM	> 95%	COc1cc(CNc2ccc(C(=N)N)cc2)ccc1OCCC(C)C	–
0.3 µM	> 95%	CCCCS(=O)(=O)Nc1ccccc1Oc1ccc(C(=N)N)cc1	–
> 100 µM	–	COc1cc(CNc2ccccc2C(=N)N)ccc1OCc1ccccc1	inhibition [2]: inactive; Activity [4]: inactive
23 µM	> 95%	COc1ccccc1S(=O)(=O)Nc1ccc(C)cc1Oc1ccccc1C(=N)N	–
0.1 µM	> 95%	COc1ccccc1S(=O)(=O)Nc1ccc(C)cc1Oc1ccc(C(=N)N)cc1	Ki [5]: 0.22 µM; Ki [6]: 1.43 µM; Ki (Mu-type opioid receptor): 0.0727 µM
0.16 µM	> 95%	Cc1ccc(S(=O)(=O)Nc2ccc(C)cc2Oc2ccc(C(=N)N)cc2)cc1	–
2.1 µM	> 95%	Cc1ccc(NS(=O)(=O)c2ccc(F)cc2)c(Oc2ccc(C(=N)N)cc2)c1	–
